Most compounds without a hit are left out; they make up all but 1.5% or so of the library.
CXCR6 block = CXCR6 (human) receptor inhibition | O00574 | CHO-K1 PathHunter CXCR6 beta-arrestin, luminescence | inhibition, % at 20 µM | actives 0.36% (n = 360,000); in the data active = inhibition above about 34%, passing the limit was not always enough;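 note: antagonist mode with CXCL16 agonist at 10 nM final; 0% = 10 nM CXCL16 with DMSO and 100% = unstimulated wells without agonist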
APJ agonist = activates the human apelin receptor APJ; actives 0.11% (n = 330,000); CHO-K1 APJ PathHunter beta-arrestin, luminescence; 0% DMSO wells, 100% apelin; activation, % at 20 µM; P35414;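 active = activation more than six SD over the plate average, tested at 20 µM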;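 note: 0% = DMSO alone and 100% = apelin-13 at 10 nM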
Target sequence (P35414 whole entry, looked up): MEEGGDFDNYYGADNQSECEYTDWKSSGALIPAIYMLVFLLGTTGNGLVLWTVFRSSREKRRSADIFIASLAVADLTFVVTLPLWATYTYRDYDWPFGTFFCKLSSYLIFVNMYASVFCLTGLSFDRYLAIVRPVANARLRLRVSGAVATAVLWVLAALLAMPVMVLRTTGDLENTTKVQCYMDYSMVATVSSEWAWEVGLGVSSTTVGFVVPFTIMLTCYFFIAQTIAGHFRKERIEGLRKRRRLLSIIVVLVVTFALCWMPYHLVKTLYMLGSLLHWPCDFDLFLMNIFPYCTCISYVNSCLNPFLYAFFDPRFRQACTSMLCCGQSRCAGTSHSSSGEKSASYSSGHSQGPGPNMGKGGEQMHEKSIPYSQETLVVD
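Assay system: CHO-K1 APJ beta-arrestin complementation cell line / Compound: single test compound dose, 20 µM final, 1% DMSO / Times: overnight seeding, 90 min compound at 25 °C, 1 h detection / Technique: beta-gal luminescence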
APJ antag = APJ receptor antagonism; AID 2521; P35414; CHO-K1 APJ beta-arrestin complementation, luminescence; inhibition, % at 20 µM; actives 0.32% (n = 330,000);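 active = inhibition above about 40% at 20 µM, limit read from the data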;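 note: cells challenged with 10 nM apelin-13 agonist together with compound; plate controls were apelin-13 plus DMSO wells for no effect and DMSO wells lacking apelin-13 for full effect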
EBI2 block = EBI2 (human) antagonism | EBI2 beta-arrestin recruitment, luminescence, 7a,25-OHC stimulated | inhibition, % at 5 µM | actives 0.81% (n = 360,000); in the data active = inhibition above about 38%;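 note: enzyme fragment complementation signal reports receptor beta-arrestin coupling in cells; 0% = agonist plus DMSO wells and 100% = wells without agonist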
CCR6 antagonist = CCR6 (human) receptor antagonism; P51684; CHO-K1 CCR6 PathHunter beta-arrestin, luminescence, CCL20-stimulated; inhibition, % at 20 µM; actives 0.49% (n = 340,000); AID 493098;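 active = compounds whose inhibition of the agonist-driven luminescence signal at 20 µM reaches about 50%, limit read from the data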;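 note: cells stimulated with CCL20 at 14 nM final; plate controls were DMSO with CCL20 for no effect and DMSO without agonist for full effect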
Target sequence (P51684 whole entry, looked up): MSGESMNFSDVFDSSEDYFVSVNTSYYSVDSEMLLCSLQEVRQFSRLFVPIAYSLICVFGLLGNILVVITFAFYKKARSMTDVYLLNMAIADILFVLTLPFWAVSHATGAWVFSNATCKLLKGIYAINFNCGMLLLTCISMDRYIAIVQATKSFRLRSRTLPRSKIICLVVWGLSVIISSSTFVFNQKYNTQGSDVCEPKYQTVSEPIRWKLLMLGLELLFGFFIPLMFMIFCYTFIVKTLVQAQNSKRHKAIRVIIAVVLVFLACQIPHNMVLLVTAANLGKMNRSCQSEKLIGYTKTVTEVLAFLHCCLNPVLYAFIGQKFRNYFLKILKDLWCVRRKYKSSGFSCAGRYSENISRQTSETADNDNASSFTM
APJ ag conf = APJ receptor agonism confirmation; shares compounds with APJ agonist; CHO-K1 APJ PathHunter beta-arrestin, luminescence; activation, % at 20 µM; actives 10% (n = 310);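 active = activation above 40%, taking the highest of four retests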;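 note: plate controls were DMSO wells for no effect and apelin-13 at 10 nM for full effect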
APJ antag conf = APJ receptor antagonism confirmation. shares compounds with APJ antag. APJ beta-arrestin recruitment, luminescence, antagonist mode. actives 66% (n = 950). inhibition, % at 20 µM; in the data active = inhibition above about 50%
CXCR6 antag conf = confirmation of human CXCR6 receptor antagonists | shares compounds with CXCR6 block | CHO-K1 CXCR6 PathHunter beta-arrestin, luminescence | inhibition, % at 20 µM | actives 65% (n = 700);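 active = mean inhibition over four retests above 40%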;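 note: receptor stimulated with 10 nM CXCL16 agonist; beta-galactosidase fragment complementation upon beta-arrestin recruitment to receptor; plate controls were CXCL16 plus DMSO for no effect and DMSO without CXCL16 for full effect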
EBI2 conf = EBI2 (human) antagonism, single concentration confirmation; shares compounds with EBI2 block; EBI2 beta-arrestin luminescence, 7a,25-OHC antagonism; inhibition, % at 5 µM; actives 29% (n = 2,400); AID 651997;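 active = inhibition of at least 50%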
EBI2 ag = EBI2 agonism counter-screen. AID 652000. EBI2-expressing cells, agonist mode, luminescence, 60 min; 0% vehicle, 100% 7α,25-dihydroxycholesterol control. activation, % at 5 µM. shares compounds with EBI2 block. 2,400 tested, under 10 active;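 active = activation of at least 50%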
bGal counter = counter-screen for EBI2 antagonists: E. coli beta-galactosidase inhibition | actives 1% (n = 2,400) | inhibition, % at 5 µM | purified beta-galactosidase, luminescent Galacton Star, 15 min | shares compounds with EBI2 block;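 active = replicate-average signal at least 3 plate SD below neutral wells, shown as high inhibition, flagging enzyme-inhibiting false positives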;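 note: 0% = DMSO wells with enzyme and 100% = wells lacking enzyme; higher means stronger loss of beta-gal luminescence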
The depositor's hits bear a star; · = no result given.

SMILES	CXCR6 block	APJ agonist	APJ antag	EBI2 block	CCR6 antagonist	APJ ag conf	others
CC(C)(C)c1ccc(NC(=O)COC(=O)c2ccc3ncsc3c2)cc1	-8.0	-1.9	-12.8	-6.8	12.8	·
C=C(C)C1Cc2c(C)nn(-c3ccccc3)c2C1 (stereo not drawn)	-5.8	-3.1	12.8	-10.3	25.1	·
CCCn1cnc2c(sc3nc4c(cc32)CSC(C)(C)C4)c1=O	-5.3	1.9	-0.7	3.9	-6.1	·
CN1CCN(C(=O)c2cc3cc(Cl)ccc3[nH]2)CC1	2.3	-1.5	-12.4	56.2*	8.7	·	EBI2 conf=32.2;EBI2 ag=1.5;bGal counter=2.5
COc1ccc(Cc2nc3ccc(C(=O)NC(C)Cc4ncccc4C)cc3o2)cc1OC (stereo not drawn)	-6.0	2.8	-2.4	-6.4	8.3	·
CCC(C)Sc1ccc(-c2nc3ccc(Cl)cn3c2NCc2ccccc2)cc1 (stereo not drawn)	-3.0	0.9	-1.0	44.0*	9.4	·	EBI2 conf=27.8;EBI2 ag=-1.7;bGal counter=-14.5
Cc1ccc2nc(/C(C#N)=C\c3ccc([N+](=O)[O-])o3)[nH]c2c1	-0.6	94.7*	-45.1	37.4	-21.1	12.5
CC1=CC(=O)C(C(C)C)=C/C1=N/OS(=O)(=O)c1ccccc1	-2.9	184.6*	-34.6	-44.1	7.3	77.7*
CC(=NNC(=S)Nc1ccccc1)c1ccccn1	-9.9	·	·	-4.3	·	·
CCn1c(NC)cc(=O)n(C)c1=O	-4.4	2.9	-4.8	-0.2	1.8	·
COC1=CC(C)C2CC3OC(=O)CC4C(C)=C(OC)C(=O)C(C2(C)C1=O)C34C (stereo not drawn)	1.8	·	·	2.1	·	·
Nc1ncnc2c1nc(Br)n2[C@@H]1O[C@@H]2COP(=O)(O)O[C@H]2[C@H]1O	-6.7	-0.4	1.4	-6.5	10.6	·
CCOCCCN1C(=O)CN(C2CCCCC2)C(=O)C1c1ccc(OC)c(OC)c1 (stereo not drawn)	1.7	-2.0	40.0	5.0	0.1	·	APJ antag conf=5.9
FC(F)(F)c1cnc(NNC(=S)Nc2ccc(Cl)cc2)c(Cl)c1	72.2*	-9.7	64.4*	31.6	94.4*	·	APJ antag conf=116.7*;CXCR6 antag conf=84.5*
CC(C)(CNC(=O)/C=C/c1ccc(F)cc1)CNC(=O)/C=C/c1ccc(F)cc1	8.7	-2.3	8.5	29.9	3.0	·
O=C(CCC(=O)OCC(=O)c1cccc([N+](=O)[O-])c1)NC1CCCCC1	23.7	-15.3	42.5*	4.6	58.2*	·	APJ antag conf=99.4*
COC(=O)CSc1[nH]c2ccc(Br)cc2c1[N+](=O)[O-]	40.8*	-7.4	41.1*	17.7	60.8*	·	APJ antag conf=55.4*;CXCR6 antag conf=46.3*
CCc1ccc(NC(=S)Nc2cccc3cnccc23)cc1	-4.9	15.0*	-113.1	50.4*	15.1	-0.5	EBI2 conf=9.4;EBI2 ag=-0.4;bGal counter=-3.4
CCCCN(CC)c1nc(-c2ccncc2)nc2ccccc12	-3.6	-0.7	-9.2	-5.5	5.8	·
C=CCC[C@@H](Cc1ccc(F)cc1)C(=O)OC[C@H](C)NC(=O)[C@@H](CC=C)CC(=O)N[C@@H](CO)Cc1ccccc1	7.1	-2.2	-5.0	-7.6	9.6	·
O=C(/C=C/c1ccco1)N1CCN(S(=O)(=O)c2ccccc2)CC1	5.6	-3.1	-6.4	9.1	3.3	·
O=C1C2C(C(=O)N1/N=C/c1cccc([N+](=O)[O-])c1)C1C=CC2C12CC2 (stereo not drawn)	-2.8	-4.1	-12.8	0.0	2.9	·
C/C(=N/NC(=O)CNc1ccc(C)cc1)c1ccc(Cl)cc1	-11.4	0.3	7.6	18.1	-8.0	·
Cc1cc(Cl)ccc1OCC(=O)N1CCN(c2ncccn2)CC1	9.8	-2.5	7.2	55.8*	6.6	·	EBI2 conf=36.2;EBI2 ag=-0.4;bGal counter=-18.0
COc1ccc(NC(=O)CN(C)S(=O)(=O)c2ccc3c(c2)OCCO3)c2ncccc12	-0.3	6.2	-1.6	18.7	4.0	·
SMILES	CXCR6 block	APJ agonist	APJ antag	EBI2 block	CCR6 antagonist	APJ ag conf	others
Cc1c(Cl)sn(-c2ccc(Cl)cc2)c1=O	74.5*	25.6*	38.3	69.8*	91.9*	26.3	CXCR6 antag conf=94.5*
Cc1cccnc1Nc1nc(-c2ccccn2)cs1	71.5*	-10.5	79.6*	75.8*	72.0*	·	APJ antag conf=103.2*;CXCR6 antag conf=88.6*
CN(Cc1ccccc1)N=Nc1ccccc1	-0.3	·	·	6.1	·	·
C=CCn1c(SCC(=O)Nc2ccc(-c3nc4ccc(C)cc4s3)cc2)nnc1-c1ccccc1	1.2	·	·	-79.2	-21.6	·
Cc1cccn2c(CN3CCCC(c4ccccc4)C3)c(C(=O)N3CCOCC3)nc12 (stereo not drawn)	0.1	6.1	9.4	-3.5	1.1	·
CCn1c(C)[n+](CC(O)COCC2CC=CCC2)c2ccccc21 (stereo not drawn)	6.3	0.7	2.5	5.6	0.2	·
CCCCNc1c(-c2ccc(OC)c(SC3CCCCC3)c2)nc2ccc(C)cn12	22.9	17.5*	4.0	-22.1	24.6	30.3
COc1ccc(S(=O)(=O)N2CCOCC2)cc1NC(=O)Cc1ccc(Cl)c(Cl)c1	-7.6	0.6	-28.1	4.0	8.5	·
CCc1nc2ccc(C(=O)NCCc3ccccn3)cn2c1N(C)CCC(C)C	-6.9	·	·	-1.4	·	·
Cc1cc(=O)n2nc(N3CCCC(C(=O)NCc4ccco4)C3)sc2n1 (stereo not drawn)	5.3	-3.7	49.9*	5.3	-1.7	·	APJ antag conf=16.1
Cc1cccc(C(=O)Nc2ccc(C(=O)/C=C/c3ccncc3)cc2)c1	58.6*	2.1	40.9*	40.6	40.7	·	APJ antag conf=76.6*
O=C(/C=C/c1cccs1)N1CCC2(CC1)Oc1ccc(Cl)cc1C(=O)C21CC(c2ccccc2)=NO1 (stereo not drawn)	-0.3	-0.1	10.0	61.0*	7.3	·	EBI2 conf=39.7;EBI2 ag=-1.0;bGal counter=5.5
Cc1c(Nc2cc(Cl)c3nonc3c2[N+](=O)[O-])c(=O)n(-c2ccccc2)n1C	88.2*	-6.6	83.1*	60.9*	91.1*	·	APJ antag conf=115.0*;CXCR6 antag conf=104.7*
O=C1C(Cl)=C(NC(=O)c2ccccc2)C(=O)C(Cl)=C1NC(=O)c1ccccc1	88.4*	1.4	-37.0	31.9	·	·
COc1cccc(/C=C2\CC(C)Cc3c2nc2ccccc2c3C(=O)O)c1OC (stereo not drawn)	-3.2	-1.1	48.7*	-4.1	9.9	·	APJ antag conf=-18.0
COc1cccc(-n2c(=O)n(Cc3ccccc3)c(=O)c3[nH]cnc32)c1	34.3	-7.4	33.6	0.7	44.1	·
